Experimental data: ChEMBL document CHEMBL2407028, “Discovery of novel oxazolidinedione derivatives as potent and selective mineralocorticoid receptor antagonists” (Bioorg Med Chem Lett, 2013)
Blank lines part the entries; values can stand above or below the compound they belong to.

Key:
Estrogen receptor [1] = biological target: T1, Estrogen receptor (Homo sapiens, UniProt P03372); assay: Antagonist activity at estrogen receptor alpha (unknown origin) by NH Pro assay
T1 sequence (P03372 whole entry): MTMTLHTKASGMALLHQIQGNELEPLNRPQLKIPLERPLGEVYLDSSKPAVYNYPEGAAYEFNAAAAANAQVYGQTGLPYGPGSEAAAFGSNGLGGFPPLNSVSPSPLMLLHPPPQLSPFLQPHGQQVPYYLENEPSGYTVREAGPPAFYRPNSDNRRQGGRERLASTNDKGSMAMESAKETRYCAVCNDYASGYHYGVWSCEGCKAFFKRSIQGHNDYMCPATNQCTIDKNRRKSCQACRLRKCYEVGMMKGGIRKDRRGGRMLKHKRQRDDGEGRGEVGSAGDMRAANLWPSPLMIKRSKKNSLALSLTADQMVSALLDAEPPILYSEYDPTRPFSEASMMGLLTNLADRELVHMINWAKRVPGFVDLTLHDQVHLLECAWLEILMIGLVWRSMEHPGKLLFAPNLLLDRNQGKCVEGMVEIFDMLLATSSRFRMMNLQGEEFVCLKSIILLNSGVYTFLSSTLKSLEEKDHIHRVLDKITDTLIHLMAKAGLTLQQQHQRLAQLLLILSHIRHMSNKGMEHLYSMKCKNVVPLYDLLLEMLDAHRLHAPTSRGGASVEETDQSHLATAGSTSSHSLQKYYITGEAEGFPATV

Estrogen receptor [2] = biological target: T1, Estrogen receptor; assay: Agonist activity at estrogen receptor alpha (unknown origin) by NH Pro assay
Rattus norvegicus [3] = assay: Dose normalized AUC in rat at 1 mg/kg, po; type: ADME, organism-based; parameters: dose 1 mg/kg, route oral; settings: in vivo
Summary of the method: (§1)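 Rats dosed at 1 mg/kg iv (n = 2) or 1 mg/kg po (n = 3), formulated at 1 mg/mL in PEG 200:water (70:30). Blood concentrations measured by LC/MS/MS after protein precipitation with acetonitrile.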

Rattus norvegicus [4] = assay: Dose normalized AUC in rat at 1 mg/kg, iv; type: ADME, organism-based; parameters: dose 1 mg/kg, route intravenous; settings: in vivo; summary of the method: as §1
[5] = Cmax in rat at 1 mg/kg, iv and 1 mg/lg, po; type: ADME, organism-based; parameters: dose 1 mg/kg, route oral; settings: in vivo; summary of the method: as §1
[6] = Half life in rat at 1 mg/kg, iv and 1 mg/lg, po; type: ADME, organism-based; parameters: dose 1 mg/kg, route oral; settings: in vivo; summary of the method: as §1
Rattus norvegicus [7] = assay: Volume of distribution at steady state in rat at 1 mg/kg, iv and 1 mg/lg, po; type: ADME, organism-based; parameters: dose 1 mg/kg, route oral; settings: in vivo; summary of the method: as §1
[8] = Oral bioavailability in rat at 1 mg/kg; type: ADME, organism-based; settings: in vivo; summary of the method: as §1
[9] = biological target: T2, Mineralocorticoid receptor (Homo sapiens, UniProt P08235); assay: Antagonist activity at human mineralocorticoid receptor assessed as inhibition of binding to coactivator peptide by NH Pro assay
T2 sequence (P08235 whole entry): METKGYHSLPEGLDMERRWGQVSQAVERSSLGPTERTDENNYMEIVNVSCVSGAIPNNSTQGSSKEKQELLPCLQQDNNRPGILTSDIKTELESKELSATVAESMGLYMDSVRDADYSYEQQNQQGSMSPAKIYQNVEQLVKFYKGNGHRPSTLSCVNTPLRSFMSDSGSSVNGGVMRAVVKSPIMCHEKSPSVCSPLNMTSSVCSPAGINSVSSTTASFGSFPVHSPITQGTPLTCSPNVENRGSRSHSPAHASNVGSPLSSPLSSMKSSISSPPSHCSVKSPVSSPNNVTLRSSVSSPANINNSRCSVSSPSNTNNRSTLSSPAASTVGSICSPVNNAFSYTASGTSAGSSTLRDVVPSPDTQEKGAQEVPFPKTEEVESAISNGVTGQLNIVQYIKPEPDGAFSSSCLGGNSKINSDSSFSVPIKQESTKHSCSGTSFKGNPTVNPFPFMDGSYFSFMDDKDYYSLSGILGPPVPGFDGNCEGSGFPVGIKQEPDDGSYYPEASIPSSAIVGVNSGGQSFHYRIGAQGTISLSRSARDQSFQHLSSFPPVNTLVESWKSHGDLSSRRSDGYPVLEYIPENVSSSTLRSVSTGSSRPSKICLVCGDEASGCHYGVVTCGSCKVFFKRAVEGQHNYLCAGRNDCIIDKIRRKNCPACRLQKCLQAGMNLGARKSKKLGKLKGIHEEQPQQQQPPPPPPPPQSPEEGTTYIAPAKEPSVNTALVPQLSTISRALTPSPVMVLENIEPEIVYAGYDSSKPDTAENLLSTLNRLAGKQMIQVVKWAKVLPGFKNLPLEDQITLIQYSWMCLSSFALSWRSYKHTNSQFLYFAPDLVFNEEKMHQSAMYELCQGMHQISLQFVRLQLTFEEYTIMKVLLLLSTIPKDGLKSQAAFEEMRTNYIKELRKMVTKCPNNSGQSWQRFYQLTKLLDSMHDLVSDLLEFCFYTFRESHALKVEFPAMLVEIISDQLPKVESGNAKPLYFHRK

Glucocorticoid receptor [10] = biological target: T3, Glucocorticoid receptor (Homo sapiens, UniProt P04150); assay: Agonist activity at glucocorticoid receptor (unknown origin) by NH Pro assay
T3 sequence (P04150 whole entry): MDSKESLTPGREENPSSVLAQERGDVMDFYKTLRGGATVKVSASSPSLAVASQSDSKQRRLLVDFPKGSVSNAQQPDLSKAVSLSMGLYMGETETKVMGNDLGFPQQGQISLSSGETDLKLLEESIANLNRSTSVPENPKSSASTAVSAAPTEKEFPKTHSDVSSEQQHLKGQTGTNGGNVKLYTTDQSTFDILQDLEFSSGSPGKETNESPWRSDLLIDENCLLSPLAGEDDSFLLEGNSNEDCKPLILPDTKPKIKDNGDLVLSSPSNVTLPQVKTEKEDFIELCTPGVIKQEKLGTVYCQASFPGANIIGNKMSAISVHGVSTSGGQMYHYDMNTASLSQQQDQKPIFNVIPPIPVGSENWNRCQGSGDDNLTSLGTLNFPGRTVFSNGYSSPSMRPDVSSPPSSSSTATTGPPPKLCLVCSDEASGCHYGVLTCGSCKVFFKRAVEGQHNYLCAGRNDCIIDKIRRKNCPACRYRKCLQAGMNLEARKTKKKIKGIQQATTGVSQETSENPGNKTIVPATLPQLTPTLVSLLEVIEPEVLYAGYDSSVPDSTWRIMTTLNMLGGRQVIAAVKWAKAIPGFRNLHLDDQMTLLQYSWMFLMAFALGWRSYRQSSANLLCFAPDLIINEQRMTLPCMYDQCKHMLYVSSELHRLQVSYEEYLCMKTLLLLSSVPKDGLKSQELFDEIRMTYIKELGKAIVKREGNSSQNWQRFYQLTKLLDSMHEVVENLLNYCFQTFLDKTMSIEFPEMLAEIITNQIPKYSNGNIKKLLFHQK

Glucocorticoid receptor [11] = biological target: T3, Glucocorticoid receptor; assay: Antagonist activity at glucocorticoid receptor (unknown origin) by NH Pro assay

IC50 (Estrogen receptor [1]): > 20 µM | EC50 (Estrogen receptor [2]): > 20 µM
SMILES: COC(=O)[C@@H]1CC2=CC(=O)CC[C@]2(C)[C@@]23O[C@@H]2C[C@@]2(C)[C@@H](CC[C@@]24CCC(=O)O4)[C@H]13 [EPLERENONE]

AUC/dose (Rattus norvegicus [3]): 0.05 µM·kg·h/mg | AUC/dose (Rattus norvegicus [4]): 0.75 µM·kg·h/mg | Cmax [5]: 60 nM | half-life [6]: 1.2 h | Vdss (Rattus norvegicus [7]): 2.8 L/kg | bioavailability [8]: 7% | IC50 [9]: 0.054 µM
SMILES: COc1cc(CNC(=O)[C@@]2(Cc3ccccc3)OC(=O)N([C@H](C)c3ccccc3)C2=O)cc(OC)c1

IC50 [9]: 2 µM
SMILES: C[C@H](c1ccccc1)N1C(=O)O[C@](Cc2ccccc2)(C(=O)Nc2cccc(Cl)c2)C1=O

IC50 [9]: 0.3 µM
SMILES: C[C@H](c1ccccc1)N1C(=O)O[C@](Cc2ccccc2)(C(=O)NCc2cccc3ccnn23)C1=O

IC50 [9]: 4 µM
SMILES: C[C@H](c1ccccc1)N1C(=O)O[C@](Cc2ccccc2)(C(=O)NCCc2ccncc2)C1=O

IC50 (Estrogen receptor [1]): > 20 µM | EC50 (Estrogen receptor [2]): > 20 µM | EC50 (Glucocorticoid receptor [10]): > 20 µM | IC50 (Glucocorticoid receptor [11]): 4.1 µM
SMILES: CC(=O)S[C@@H]1CC2=CC(=O)CC[C@]2(C)[C@H]2CC[C@@]3(C)[C@@H](CC[C@@]34CCC(=O)O4)[C@H]12 [SPIRONOLACTONE]

IC50 [9]: 0.5 µM
SMILES: COc1cc(CNC(=O)[C@@]2(Cc3ccccc3)OC(=O)N([C@@H](C)c3ccccc3)C2=O)cc(OC)c1

IC50 [9]: > 40 µM
SMILES: COc1cc(CNC(=O)C2(Cc3ccccc3)CN(Cc3ccccc3)C(=O)N2)cc(OC)c1 (stereo not drawn)

IC50 [9]: 3 µM
SMILES: C[C@H](c1ccccc1)N1C(=O)O[C@](Cc2ccccc2)(C(=O)NCc2cccc(S(C)(=O)=O)c2)C1=O

IC50 [9]: > 40 µM
SMILES: COc1cc(CNC(=O)[C@]2(Cc3ccccc3)C(=O)N(Cc3ccccc3)C(=O)N2C)cc(OC)c1

IC50 [9]: 0.19 µM
SMILES: C[C@H](c1ccccc1)N1C(=O)O[C@](Cc2ccccc2)(C(=O)N[C@H]2C[C@H](c3ccccc3)C2)C1=O

IC50 [9]: 0.17 µM
SMILES: COc1cc(CNC(=O)[C@@]2(Cc3ccccc3)OC(=O)N(C3CCCc4ccccc43)C2=O)cc(OC)c1 (stereo partly drawn)

IC50 [9]: > 10 µM
SMILES: COc1cc(CNC(=O)C2(Cc3ccccc3)CCN([C@H](C)c3ccccc3)C2=O)cc(OC)c1 (stereo partly drawn)
